The values below come from ChEMBL document CHEMBL3526004, “Interaction of silymarin flavonolignans with organic anion-transporting polypeptides” (Drug Metab Dispos, 2013).

The nature of data set [1]: Ratio of fCmax in portal vein of patient with chronic noncirrhotic HCV infection at 700 mg to IC50 for OATP1B1 (unknown origin) expressed in HEK293 cells. Further details: species or system Homo sapiens; call rule not given here.
Data set [2] can be described thus: Ratio of fCmax in portal vein of patient with chronic noncirrhotic HCV infection at 140 mg to IC50 for OATP1B3 (unknown origin) expressed in HEK293 cells. Further details: species or system Homo sapiens.
Data set [3] can be described thus: Cmax in patient with chronic noncirrhotic HCV infection at 700 mg. In kind it is ADME, organism-based. Further details: dose 700 mg. As to conditions: human, in vivo.
Data set [4] can be described thus: Ratio of fCmax in portal vein of patient with chronic noncirrhotic HCV infection at 700 mg to IC50 for OATP2B1 (unknown origin) expressed in HEK293 cells. Further details: species or system Homo sapiens.
Data set [5] in a line: Inhibition of OATP-mediated [3H]estradiol-17beta-glucuronide uptake in sandwich-cultured human hepatocytes at 100 uM after 1 day by beta-counting. In kind it is ADME, cell-based, Hepatocyte. The procedure, abridged:
(§1)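 Day-1 human hepatocytes (seeded 350,000 cells/well, medium changed after 1 h) rinsed in HBSS at 37°C. Co-incubated with [3H]-E2 17G (1 µM, 1 min) or [3H]-rosuvastatin (0.5 µM, 1.5 min) plus compound or vehicle. Cells were washed in ice-cold HBSS, lysed in 0.5% Triton X-100, and counted by scintillation. Non-OATP accumulation (100 µM BSP) was subtracted. Results are % vehicle, protein-normalized, as mean ± SEM of three experiments in triplicate.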

Data set [6] deals with T1, Solute carrier organic anion transporter family member 2B1 (Homo sapiens, UniProt O94956).
T1 sequence (O94956 whole entry): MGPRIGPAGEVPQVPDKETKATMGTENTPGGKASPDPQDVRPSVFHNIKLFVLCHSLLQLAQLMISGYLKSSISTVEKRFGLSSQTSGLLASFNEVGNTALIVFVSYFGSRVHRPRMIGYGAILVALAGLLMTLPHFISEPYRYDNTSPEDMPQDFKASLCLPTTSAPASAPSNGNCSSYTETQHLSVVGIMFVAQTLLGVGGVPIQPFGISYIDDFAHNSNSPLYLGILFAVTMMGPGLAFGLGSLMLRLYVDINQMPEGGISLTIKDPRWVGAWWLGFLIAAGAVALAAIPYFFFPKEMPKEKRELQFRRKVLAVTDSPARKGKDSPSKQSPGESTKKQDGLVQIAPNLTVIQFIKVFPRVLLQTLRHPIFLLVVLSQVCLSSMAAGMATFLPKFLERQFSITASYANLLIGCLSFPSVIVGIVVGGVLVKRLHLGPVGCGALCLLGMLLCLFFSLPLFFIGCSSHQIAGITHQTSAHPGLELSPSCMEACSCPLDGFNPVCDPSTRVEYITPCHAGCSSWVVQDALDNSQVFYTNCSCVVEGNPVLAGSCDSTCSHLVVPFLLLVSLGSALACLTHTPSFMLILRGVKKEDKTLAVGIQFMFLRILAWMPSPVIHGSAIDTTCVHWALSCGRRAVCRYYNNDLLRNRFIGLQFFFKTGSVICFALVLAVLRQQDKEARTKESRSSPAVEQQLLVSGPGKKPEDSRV
As to the kind of experiment: Inhibition of OATP2B1 (unknown origin) expressed in MDCK2 cells assessed as reduction of [3H]estrone-3-sulfate uptake after 3 mins by beta-counting. In kind it is ADME, cell-based, MDCK-II. Summed up: (§2)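 Transfected HEK293 (G418) or MDCKII (hygromycin B) cells were co-incubated with 0-100 µM compound and [3H]-E2 17G (1 µM, 0.25 µCi/ml; OATP1B1, OATP1B3) or [3H]-E1S (1 µM; OATP2B1) in HBSS pH 7.4, 3 min at 37°C. OATP-negative uptake was subtracted, and results expressed as % vehicle. Two experiments were run in duplicate. IC50 came from non-linear dose-response fits.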

The nature of data set [7]: Inhibition of OATP-mediated [3H]rosuvastatin uptake in sandwich-cultured human hepatocytes at 100 uM after 1 day by beta-counting. In kind it is ADME, cell-based, Hepatocyte. The procedure, abridged:
as §1

The nature of data set [8]: Ratio of fCmax in portal vein of patient with chronic noncirrhotic HCV infection at 140 mg to IC50 for OATP1B1 (unknown origin) expressed in HEK293 cells. More on the design: species or system Homo sapiens.
The nature of data set [9]: fCmax in portal vein of patient with chronic noncirrhotic HCV infection at 140 mg. In kind it is ADME. As to conditions: human.
Data set [10] addresses T2, Solute carrier organic anion transporter family member 1B3 (Homo sapiens, UniProt Q9NPD5).
T2 sequence (Q9NPD5 whole entry): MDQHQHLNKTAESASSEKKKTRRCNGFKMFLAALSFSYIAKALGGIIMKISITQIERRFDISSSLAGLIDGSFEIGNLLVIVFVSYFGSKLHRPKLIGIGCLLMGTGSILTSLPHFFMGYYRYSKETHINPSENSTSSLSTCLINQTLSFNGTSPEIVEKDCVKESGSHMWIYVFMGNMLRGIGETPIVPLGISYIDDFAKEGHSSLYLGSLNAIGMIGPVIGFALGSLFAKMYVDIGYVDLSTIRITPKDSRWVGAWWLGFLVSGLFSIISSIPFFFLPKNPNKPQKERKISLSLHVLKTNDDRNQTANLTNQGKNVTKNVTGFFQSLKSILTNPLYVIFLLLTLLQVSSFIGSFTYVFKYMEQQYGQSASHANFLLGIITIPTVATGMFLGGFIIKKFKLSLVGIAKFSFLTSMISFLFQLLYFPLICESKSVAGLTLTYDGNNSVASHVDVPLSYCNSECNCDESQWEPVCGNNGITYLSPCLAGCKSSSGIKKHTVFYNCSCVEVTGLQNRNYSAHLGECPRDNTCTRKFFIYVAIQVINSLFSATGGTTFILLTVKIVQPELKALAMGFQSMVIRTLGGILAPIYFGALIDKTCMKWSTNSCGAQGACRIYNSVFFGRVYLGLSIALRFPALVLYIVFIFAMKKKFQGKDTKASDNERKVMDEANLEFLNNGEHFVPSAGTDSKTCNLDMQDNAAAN
The experiment in a line: Inhibition of OATP1B3 (unknown origin) expressed in HEK293 cells assessed as reduction of [3H]estradiol-17beta-glucuronide uptake after 3 mins by beta-counting. In kind it is ADME, cell-based. Summed up: as §2

The nature of data set [11]: Protein binding in rat. As to conditions: in vivo, read-out: PB (converted). In kind it is ADME, organism-based.
Data set [12] in a line: Ratio of fCmax in portal vein of patient with chronic noncirrhotic HCV infection at 700 mg to IC50 for OATP1B3 (unknown origin) expressed in HEK293 cells. Further details: species or system Homo sapiens.
A short description of data set [13]: Cmax at steady state in patient with chronic HCV infection at 140 mg administered 3 times per day. In kind it is ADME, organism-based. Further details: dose 140 mg. As to conditions: human, in vivo.
A short description of data set [14]: Unbound fraction in human plasma. In kind it is ADME, cell-free.

Regarding `COc1cc([C@H]2Oc3cc([C@H]4Oc5cc(O)cc(O)c5C(=O)[C@@H]4O)ccc3O[C@@H]2CO)ccc1O` [SILYBIN A], the Ratio came out at 0.02 in [1]; 0.01 in data set [2]; 0.05 in data set [4]; 0.004 in data set [8]; 0.08 in [12]. The figures for the Cmax in [3] and in data set [13] were 580 ng/mL and 80 nM, respectively. Moreover, the “inhibition (INH)” value in data set [5] and in [7] was “Active” each time. Moreover, the IC50 in [6] stood at 4500 nM; in data set [10], 2.7 µM. The molecule further yielded a fCmax in [9] of 0.04 µM. Besides, the fraction unbound in data set [11] was 0.3; in data set [14], 0.05.
Take `COc1cc([C@@H]2Oc3cc([C@H]4Oc5cc(O)cc(O)c5C(=O)[C@@H]4O)ccc3O[C@H]2CO)ccc1O` [SILYBIN B]: the Ratio in data set [1] was found to be 0.08; in data set [2] it was 0.03; in [4], 0.88; in data set [8] it was 0.02; in data set [12], 0.14. The Cmax in data set [3] was found to be 220 ng/mL; in data set [13], 16 nM. Also, the “inhibition (INH)” value in data set [5] and in [7] was “Active” throughout. The IC50 in [6] came to 800 nM; in data set [10], 5 µM. For the same molecule, in data set [9], the fCmax is 0.13 µM. Also, the values for the fraction unbound in [11] and in data set [14] were 0.3 and 0.05, respectively.

In general, Cmax refers to the maximum level reached in the sampled fluid or tissue. A word on the IC50: it is the point on the concentration scale where inhibition reaches its midpoint.
